Consider eleven compounds from paper PMC6246805 (SLAS discovery : advancing life sciences R & D, 2018).

Structures can show the parent of a compound that is named as a salt.

In test [1] the target is T1, aerobactin synthetase IucA (Klebsiella pneumoniae, UniProt A0A1A9TA96). Format: biochemical, hypervirulent K. pneumoniae hvKP1. The following applies: for inhibition of IucA in pilot screen and follow-up: pilot screen of 4,400 bioactives, enzyme-initiated protocol; for effect of increasing IucA concentration on apparent potency: 20, 200, or 2,000 nM IucA; for effect of increasing IucA concentration on apparent potency / effect of 1 h pre-incubation with IucA on apparent potency: MG assay; for effect of 1 h pre-incubation with IucA on apparent potency: compared to reactions without pre-incubation.

Test [2] concerns IucA. Put plainly: Fluorescence-based thermal shift assay. The conditions noted are these: substrates ATP (1.5 mM) and citrate (1.5 mM). The format is binding, hypervirulent K. pneumoniae hvKP1. The essentials: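 Purified IucA (10 μg per sample) with 5× SYPRO Orange, in the more concentrated buffer used for substrate runs: 50 mM HEPES, 150 mM NaCl, 0.2 mM TCEP, pH 7.5. ATP and citrate were each at 1.5 mM. Samples were heated from 25 to 99 °C over 45 min in a real-time PCR instrument, reading fluorescence (ex 545/em 568 nm) every 0.5 °C. TM was taken as the maximum of the first derivative of the melt curve.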

Test [3] deals with IucA. The conditions noted are these: read-out: KM for IucA; cited from earlier work.
The target in test [4] is T1, aerobactin synthetase IucA. Put plainly: Orthogonal luminescence. Format: biochemical, hypervirulent K. pneumoniae hvKP1. The following applies: 30 min pre-incubation, substrate-initiated.
The conditions of test [5]: ref PubChem database; cited from earlier work.
A further test deals with bacterial IspE kinase. The following applies: cited from earlier work.
For a further test, the system named is human RAD51 recombinase. The conditions noted are these: cited from earlier work.
A further test concerns RecA. The conditions noted are these: cited from earlier work.

`O=C(O)c1cc[c]([Hg][Cl])cc1` [4-chloromercuribenzoic acid, reference compound]: the “inhibition of IucA in pilot screen and follow-up” value (shortened to “inhibition of IucA”) in test [1] is reported as “identified in the initial screen”.
As for `Nc1ncnc2c1ncn2[C@@H]1O[C@H](COP(=O)(O)OP(=O)([O-])OP(=O)([O-])O)[C@@H](O)[C@H]1O.[Na+].[Na+]` [ATP, adenosine triphosphate disodium salt hydrate], in the test with IucA [2], the “shift in the melting temperature (TM) of IucA” value was “+2–5 °C”. Also, in the test on IucA [3], the Km was 130 ± 30 µM.
Turning to `CC1=NN(c2nc(-c3ccc(Cl)cc3)cs2)C(=O)/C1=C\c1ccc2c(c1)OCO2` [CB02], the “dose-dependent activity, secondary luminescence assay” value in test [4] was “most potent dose-dependent activity”. Besides, the “reported active in unique PubChem bioassays” value in test [5] is reported as 2 out of 8. Further, in test [1], the “effect of increasing IucA concentration on apparent potency” value is listed as “apparent potency was reduced” and the “effect of 1 h pre-incubation with IucA on apparent potency” value was “increased apparent potency”. For the same compound, the “dose-dependent activity, primary substrate-initiated MG assay” value in test [1] (purchased compounds, substrate-initiated protocol) was “highest potency”.
Consider `COc1ccc(-n2c(-c3cccnc3)nc3ccccc3c2=O)cc1` [CB04], for which the “inhibition of IspE kinase” value in the test with bacterial IspE kinase is “potent inhibitors”.
As for `O=c1c2ccccc2nc(-c2cccnc2)n1-c1ccc(Br)cc1` [CB05], the “inhibition of IspE kinase” value with bacterial IspE kinase is given as “potent inhibitors”.
Take `O=c1c2ccccc2nc(/C=C/c2cccnc2)n1Cc1ccccc1` [CB06]: the “inhibition of human RAD51 recombinase” value in the test with human RAD51 recombinase was “inhibitor”. Moreover, in the test on RecA, the “inhibition of E. coli RecA” value was “did not inhibit”. Also, in test [1], the “effect of increasing IucA concentration on apparent potency” value is listed as “apparent potency was reduced” and the “effect of 1 h pre-incubation with IucA on apparent potency” value is on record as “increased apparent potency”.
For `O=c1c2ccccc2[se]n1-c1ccccc1` [Ebselen, reference compound], the “inhibition of IucA” value in test [1] is listed as “identified as an inhibitor”.
The same measure, in the same setting: the entry for `O=C([O-])c1ccccc1-c1c2cc(Br)c(=O)cc-2oc2[c]([Hg+])c([O-])c(Br)cc12.[Na+].[Na+].[OH-]` [Merbromin, reference compound] is “identified in the initial screen”.
As for `O=C(O)CC(O)(CC(=O)O)C(=O)O` [citrate, sodium citrate tribasic dihydrate], in the test on IucA [3], the Km was 180 ± 30 µM.
For `CC(=O)[O][Hg][c]1ccccc1` [phenylmercuric acetate, reference compound], the “inhibition of IucA” value in test [1] is reported as “identified in the initial screen”.
Take `C[CH2][Hg][S]c1ccccc1C(=O)[O-].[Na+]` [thiomersal, reference compound]: the “inhibition of IucA” value in test [1] is “identified in the initial screen”.

What is called Km is the substrate concentration at which the rate is half of its maximum.
